Data on one compound can be found in ChEMBL document CHEMBL4152367, “Discovery of a Potent Thiazolidine Free Fatty Acid Receptor 2 Agonist with Favorable Pharmacokinetic Properties” (J Med Chem, 2018).

Series [1] concerns the target T1, Oxysterols receptor LXR-beta (Homo sapiens) (UniProt P55055).
T1 sequence (whole entry): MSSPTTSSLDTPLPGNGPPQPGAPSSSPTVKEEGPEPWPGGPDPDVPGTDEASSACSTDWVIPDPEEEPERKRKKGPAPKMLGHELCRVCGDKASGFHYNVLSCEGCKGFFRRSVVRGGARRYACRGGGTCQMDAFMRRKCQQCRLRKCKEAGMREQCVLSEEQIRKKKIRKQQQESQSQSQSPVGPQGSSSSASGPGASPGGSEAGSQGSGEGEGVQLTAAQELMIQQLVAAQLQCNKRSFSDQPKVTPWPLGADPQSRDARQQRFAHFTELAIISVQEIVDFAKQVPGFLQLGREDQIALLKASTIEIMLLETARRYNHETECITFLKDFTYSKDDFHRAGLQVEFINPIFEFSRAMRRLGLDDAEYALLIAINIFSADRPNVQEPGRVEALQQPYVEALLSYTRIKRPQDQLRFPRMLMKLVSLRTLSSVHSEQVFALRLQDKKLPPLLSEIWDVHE
In words: Agonist activity at human LXRbeta expressed in Escherichia coli assessed as induction of calcium flux at 10 uM by fluorimetry. (Calcium assays in cells follow changes in intracellular calcium, usually with a dye or a luminescent sensor.)

For series [2], the target named is T2, Free fatty acid receptor 4 (Homo sapiens) (UniProt Q5NUL3).
T2 sequence (whole entry): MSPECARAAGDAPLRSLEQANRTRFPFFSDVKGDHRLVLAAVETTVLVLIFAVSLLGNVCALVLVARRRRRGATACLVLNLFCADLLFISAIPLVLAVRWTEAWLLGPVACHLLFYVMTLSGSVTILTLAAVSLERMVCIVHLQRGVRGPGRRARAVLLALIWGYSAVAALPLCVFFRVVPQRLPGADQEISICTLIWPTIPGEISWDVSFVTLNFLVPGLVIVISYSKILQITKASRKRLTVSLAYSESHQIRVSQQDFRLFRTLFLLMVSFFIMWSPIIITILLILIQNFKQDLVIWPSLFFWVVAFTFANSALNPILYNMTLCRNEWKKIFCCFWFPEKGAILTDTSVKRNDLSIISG
In words: Antagonist activity at human FFA4 receptor expressed in HEK293 cells assessed as inhibition of GW9508-induced of calcium flux at 10 uM by fluorimetry. It is filed as functional, cell-based.

A short description of series [3]: Clearance in Balb/c mouse primary hepatocytes per million cells after 2 hrs by LC-MS/MS analysis. The conditions noted are these: read-out: CLH. Type of series: ADME, cell-based, Hepatocyte.
A short description of series [4]: AUC (0 to infinity) in Balb/c mouse at 5 mg/kg, ip by HPLC-MS/MS analysis. Set-up: dose 5 mg/kg, time infinity, route intraperitoneal. The conditions noted are these: in vivo. Type of series: ADME, organism-based.
The target in series [5] is T3, Peroxisome proliferator-activated receptor delta (Homo sapiens) (UniProt Q03181).
T3 sequence (whole entry): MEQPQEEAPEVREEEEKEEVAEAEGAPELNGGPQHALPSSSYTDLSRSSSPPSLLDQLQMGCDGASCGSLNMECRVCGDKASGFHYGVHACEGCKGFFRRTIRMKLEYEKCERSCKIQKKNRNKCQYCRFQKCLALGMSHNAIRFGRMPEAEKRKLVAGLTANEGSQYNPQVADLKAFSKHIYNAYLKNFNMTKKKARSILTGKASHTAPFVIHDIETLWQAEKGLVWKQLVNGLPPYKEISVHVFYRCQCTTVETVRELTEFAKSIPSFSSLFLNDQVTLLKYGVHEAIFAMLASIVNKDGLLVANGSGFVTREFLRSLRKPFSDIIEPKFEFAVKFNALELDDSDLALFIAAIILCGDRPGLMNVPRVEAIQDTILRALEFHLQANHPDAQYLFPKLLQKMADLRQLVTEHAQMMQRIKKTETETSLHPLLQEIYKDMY
In words: Agonist activity at human PPARdelta expressed in Escherichia coli assessed as induction of calcium flux at 10 uM by fluorimetry.

The target in series [6] is T3, Peroxisome proliferator-activated receptor delta (Homo sapiens). In words: Antagonist activity at human PPARdelta expressed in Escherichia coli assessed as inhibition of GW0742-induced calcium flux at 10 uM by fluorimetry.
Series [7] can be described thus: Total clearance in Balb/c mouse at 5 mg/kg, iv by HPLC-MS/MS analysis. It is filed as ADME, organism-based. The conditions noted are these: in vivo. In outline:
(§1)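 Balb/c mice dosed at 5 mg/kg iv or 10 mg/kg po. Plasma concentrations over time used to derive t1/2, AUC0–∞, Vd and total clearance (iv), and tmax, Cmax, AUC0–∞ and oral bioavailability (po).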

The target of series [8] is T4, Peroxisome proliferator-activated receptor alpha (Homo sapiens) (UniProt Q07869).
T4 sequence (whole entry): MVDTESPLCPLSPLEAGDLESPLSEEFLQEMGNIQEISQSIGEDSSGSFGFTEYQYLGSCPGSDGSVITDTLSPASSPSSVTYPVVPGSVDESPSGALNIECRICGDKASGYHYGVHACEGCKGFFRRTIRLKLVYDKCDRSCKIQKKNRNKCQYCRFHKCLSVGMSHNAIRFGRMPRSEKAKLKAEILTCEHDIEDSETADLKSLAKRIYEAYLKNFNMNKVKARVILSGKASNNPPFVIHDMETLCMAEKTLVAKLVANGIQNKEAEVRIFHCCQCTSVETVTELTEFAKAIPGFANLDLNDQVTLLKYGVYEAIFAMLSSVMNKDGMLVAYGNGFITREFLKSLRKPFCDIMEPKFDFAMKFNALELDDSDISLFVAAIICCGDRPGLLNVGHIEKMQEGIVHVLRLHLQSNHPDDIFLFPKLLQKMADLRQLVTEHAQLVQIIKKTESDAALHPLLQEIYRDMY
In words: Antagonist activity at human PPARalpha expressed in Escherichia coli assessed as inhibition of […]-induced calcium flux at 10 uM by alpha screen assay.

Series [9] can be described thus: Metabolic stability in Balb/c mouse primary hepatocytes assessed as compound recovery after 2 hrs by LC-MS/MS analysis. It is filed as ADME, cell-based, Hepatocyte. The conditions noted are these: read-out: Drug recovery.
Series [10] can be described thus: Half life in Balb/c mouse at 5 mg/kg, ip by HPLC-MS/MS analysis. It is filed as ADME, organism-based. The conditions noted are these: in vivo.
Series [11] can be described thus: Chemical stability of the compound in FaSSGF after 2 hrs. Type of series: ADME, physicochemical. The conditions noted are these: read-out: Stability. An outline of the steps: (§2)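 Simulated-fluid stability: 50 µM compound in FaSSIF or FaSSGF (from 10 mM DMSO stock), shaken at 37 °C for 0 and 120 min. Quenched with acetonitrile containing 0.5% HCOOH, centrifuged, supernatant by HPLC. Stability from peak area relative to the 0 min sample; duplicates, mean reported.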

In series [12] the target is Free fatty acid receptor 1 (Homo sapiens) (UniProt O14842). In words: Antagonist activity at human FFA1 receptor expressed in HEK293 cells assessed as inhibition of linoleic acid-induced calcium flux at 10 uM by fluorimetry. Type of series: functional, cell-based.
The nature of series [13]: Cmax in Balb/c mouse at 10 mg/kg, po by HPLC-MS/MS analysis. The conditions noted are these: in vivo. Set-up: dose 10 mg/kg, route oral. It is filed as ADME, organism-based. An outline of the steps: as §1
The nature of series [14]: Chemical stability of the compound in FaSSIF after 2 hrs. The conditions noted are these: read-out: Stability. Type of series: physicochemical. An outline of the steps:
as §2

Series [15] has as its target T1, Oxysterols receptor LXR-beta (Homo sapiens). In words: Antagonist activity at human LXRbeta expressed in Escherichia coli assessed as inhibition of T0901317-induced calcium flux at 10 uM by fluorimetry.
Series [16] in a line: AUC (0 to infinity) in Balb/c mouse at 5 mg/kg, iv by HPLC-MS/MS analysis. It is filed as ADME, organism-based. Set-up: dose 5 mg/kg, time infinity, route intravenous. The conditions noted are these: in vivo. In outline: as §1
A short description of series [17]: Octanol/PBS buffer partition co-efficient, log D of the compound at pH 7.4 after 24 hrs by HPLC analysis. It is filed as physicochemical.

Active and inactive are the calls of the source.

Sequence of Free fatty acid receptor 1 (Homo sapiens) (O14842 whole entry): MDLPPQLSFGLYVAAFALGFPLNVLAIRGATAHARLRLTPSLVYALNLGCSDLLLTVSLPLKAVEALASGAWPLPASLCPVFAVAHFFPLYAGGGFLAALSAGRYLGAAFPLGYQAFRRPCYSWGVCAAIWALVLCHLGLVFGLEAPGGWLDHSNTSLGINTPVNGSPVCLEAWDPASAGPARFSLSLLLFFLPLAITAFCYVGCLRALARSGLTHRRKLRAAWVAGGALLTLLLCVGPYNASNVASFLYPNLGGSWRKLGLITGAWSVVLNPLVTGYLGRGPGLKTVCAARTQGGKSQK

In the case of `Cc1noc(C)c1-c1ccc(C(=O)N2[C@@H](c3ccccc3Cl)SC[C@H]2C(=O)O)cc1`, the result in series [1] and in series [5] was inactive. Further, the inhibition result in series [2], in series [6], in [8], in series [12] and in [15] was “inactive” each time. In series [3], the hepatocyte CLint was less than 8 µL/min/1e6 cells. Also, the AUC(0-inf) – broadly, total exposure, with the tail of the curve extrapolated – was 1010 ng·h/mL in series [4] and 4100 ng·h/mL in series [16]. Further, the clearance (usually a measure of how efficiently the substance is removed, as volume per time) in series [7] turned out to be 20.3 mL/min/kg. The remaining at 2 h was determined as 72% in series [9], 100% in series [11] and 95% in series [14]. Also, in series [10], the half-life – broadly, the time needed for the level to fall by half in the phase considered – came to 1.37 h. Also, the concentration in [13] peaked (Cmax) at 2880 ng/mL. Further, the logD (as a rule, the decadic logarithm of the distribution of all forms, ionised or not, between an organic phase and buffer at a given pH) at 24 h in series [17] was 0.94.
